Data set [1] can be described thus: folding enthalpy; higher = less favourable; fluorescence melt of hairpins on a sequencing array, two-state fit. To be noted: sodium 0.088 M. A digest of the protocol:
(§1)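 On a sequenced MiSeq flow cell, library hairpins with annealed Cy3 and quencher oligos were imaged for Cy3 fluorescence in 2.5 °C steps up to 60 °C, in 50 mM Na-HEPES pH 8.0, 25 mM NaCl. Normalisation used pre-quench Cy3 and control constructs. Bootstrapped two-state fits gave melting temperature and folding enthalpy, combined by inverse variance across four replicates and with fitted temperatures raised by 9.35 °C to match UV melts.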

A short description of data set [2]: melting temperature; fluorescence melt of hairpins on a sequencing array, two-state fit, raised by 9.35 °C to match UV melts. The following applies: sodium 0.088 M. A digest of the protocol: as §1

For GGCTACCGAAAGGTCGCC (((.(((....))).))), the folding enthalpy in data set [1] is -39.2 kcal/mol. The Tm in data set [2] was 58.6 °C.
For the sequence GGCTACCGAAAGGTGCC (((.(((....)))))), in data set [1], the folding enthalpy is -31.3 kcal/mol. Besides, the Tm in data set [2] was determined as 61.2 °C.
GGCTACGAAAGTATAGCC ((((((....)))..))): the folding enthalpy in data set [1] was -25.1 kcal/mol. The Tm in data set [2] came to 49.9 °C.
In the same order, the values of GGCTACGAAAGTATTGCC ((((((....)))..))) are -20.1 kcal/mol and 44.1 °C.
In the same order, the values of GGCTACGGAAACACAGCC ((((..(....)..)))) are -23.6 kcal/mol and 35.5 °C.
With GGCTACGGAAACGCAGCC ((((.((....)).)))), in data set [1], the folding enthalpy is -53 kcal/mol. For the same sequence, the Tm in data set [2] turned out to be 52.6 °C.
As to GGCTAGAAATAGCC (((((....))))), the folding enthalpy in data set [1] was -24.6 kcal/mol. For the same sequence, the Tm in data set [2] worked out at 51.5 °C.
For GGCTAGCCGAAAGGCGCC (((..(((....)))))), the folding enthalpy in data set [1] was -15.9 kcal/mol. For the same sequence, the Tm in data set [2] came to 59 °C.
On to GGCTAGCGAAAGCTGCC (((.(((....)))))), for which the folding enthalpy in data set [1] is -22.7 kcal/mol. Further, the Tm in data set [2] was found to be 64.3 °C.
Regarding GGCTAGCGAAAGCTTGCC (((.(((....))).))), in data set [1], the folding enthalpy was -36.3 kcal/mol. For the same sequence, the Tm in data set [2] worked out at 65.6 °C.
In the same order, the values of GGCTAGGAAACTAGCC ((((((....)))))) are -34.8 kcal/mol and 60.4 °C.
In the same order, the values of GGCTAGGGAAACCTAGCC (((((((....))))))) are -42.6 kcal/mol and 67.5 °C.
Turning to GGCTAGGGAAACCTGGTC (.(.(((....))).).), the folding enthalpy in data set [1] is -30.6 kcal/mol. Further, the Tm in data set [2] worked out at 35.5 °C.
With GGCTAGGGAAACTTGGCC (((.(.(....).).))), in data set [1], the folding enthalpy is -25.9 kcal/mol. Also, in data set [2], the Tm worked out at 40.6 °C.
In the same order, the values of GGCTAGTCGAAAGACGCC (((..(((....)))))) are -19.9 kcal/mol and 52.3 °C.
Consider GGCTATCGAAAGATGCC (((.(((....)))))), for which the folding enthalpy in data set [1] is -25.3 kcal/mol. The Tm in data set [2] turned out to be 52.8 °C.
As for GGCTATGGAAACATGGCC (((.(((....))).))), the folding enthalpy in data set [1] was -53.7 kcal/mol. In data set [2], the Tm was found to be 53.2 °C.
For GGCTCAGGAAACCAAGCC ((((..(....)..)))), the folding enthalpy in data set [1] was -31.6 kcal/mol. The Tm in data set [2] came out at 35.3 °C.
In the same order, the values of GGCTCAGGAAACTGGGTC (.(.(((....))).).) are -25.9 kcal/mol and 38 °C.
With GGCTCCCCGAAAGGGGCC (((..(((....)))))), the folding enthalpy in data set [1] is -12 kcal/mol. In addition, the Tm in data set [2] turned out to be 50.9 °C.
Regarding GGCTCCCGAAAGGGCGCC (((.(((....))).))), the folding enthalpy in data set [1] is -33.6 kcal/mol. Moreover, the Tm in data set [2] worked out at 62.6 °C.
As to GGCTCCGAAAGGATAGCC ((((((....)))..))), the folding enthalpy in data set [1] was -39.5 kcal/mol. For the same sequence, the Tm in data set [2] turned out to be 52.4 °C.
As to GGCTCCGAAAGGATCGCC ((((((....)))..))), the folding enthalpy in data set [1] was -21.7 kcal/mol. The Tm in data set [2] worked out at 47.2 °C.
Consider GGCTCCGAAAGGATGGCC ((((((....)))..))), for which the folding enthalpy in data set [1] is -30.9 kcal/mol. For the same sequence, the Tm in data set [2] turned out to be 52.3 °C.
GGCTCCGGAAACAGAGCC (((((.(....).))))): the folding enthalpy in data set [1] is -34 kcal/mol. Moreover, in data set [2], the Tm is 50.5 °C.
For the sequence GGCTCCGGAAACGGAACC ((.((((....)))).)), the folding enthalpy in data set [1] is -28.9 kcal/mol. In addition, the Tm in data set [2] came to 51.1 °C.
In the same order, the values of GGCTCGGCGAAAGCCGCC (((..(((....)))))) are -8.18 kcal/mol and 43 °C.
With GGCTCGGGAAACCAAGCC ((((.((....)).)))), the folding enthalpy in data set [1] is -35.3 kcal/mol. For the same sequence, the Tm in data set [2] worked out at 48.8 °C.
Regarding GGCTCGTCGAAAGACGCC (((..(((....)))))), the folding enthalpy in data set [1] was -9.65 kcal/mol. The Tm in data set [2] was found to be 42 °C.
With GGCTCTGGAAACGGAGCC (((((.(....).))))), in data set [1], the folding enthalpy is -47.1 kcal/mol. Moreover, the Tm in data set [2] stood at 60 °C.
With GGCTGATCGAAAGATGCC (((..(((....)))))), in data set [1], the folding enthalpy is -22.6 kcal/mol. Moreover, in data set [2], the Tm is 43.9 °C.
Consider GGCTGCGAAAGCAATGCC ((((((....)))..))), for which the folding enthalpy in data set [1] was -22 kcal/mol. Moreover, the Tm in data set [2] was 55 °C.
Consider GGCTGCGAAAGCACCGCC ((((((....)))..))), for which, in data set [1], the folding enthalpy is -20.7 kcal/mol. The Tm in data set [2] was determined as 54.1 °C.
In the same order, the values of GGCTGCGAAAGCAGCGCC ((((((....)))..))) are -5.65 kcal/mol and 68.8 °C.
In the same order, the values of GGCTGCGAAAGCATGGCC ((((((....)))..))) are -31.8 kcal/mol and 54.6 °C.
In the same order, the values of GGCTGCGGAAACACAGCC (((((.(....).))))) are -42 kcal/mol and 56 °C.
Turning to GGCTGGGCGAAAGCCGCC (((..(((....)))))), the folding enthalpy in data set [1] is -19.6 kcal/mol. Moreover, in data set [2], the Tm was 58.4 °C.

The record behind these values is the array DNA melting data of Ke et al. (doi:10.1101/2024.01.08.574731).
